Results from ChEMBL document CHEMBL1649132, “Dry powder nitroimidazopyran antibiotic PA-824 aerosol for inhalation” (Antimicrob Agents Chemother, 2009).
≈ marks a conversion by molar mass, not a printed value.

Tests used:
[1] = Chemical stability of the compound at 40 degC; type: physicochemical
[2] = Chemical stability of the compound after 6 months; type: physicochemical; details: 4383 h
[3] = Chemical stability of the compound after 12 months; type: physicochemical; details: 8766 h
Cavia porcellus [4] = experiment: AUC (0 to infinity) in guinea pig at 20 mg/kg, iv by HPLC method; type: ADME, organism-based, Plasma; parameters: time infinity, dose 20 mg/kg, route intravenous; details: in vivo
How it was run: (§1)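 Healthy male guinea pigs (463.86 ± 65.11 g), jugular vein cannulated 24 h before dosing; n = 6 or 7 per group. Dosing was i.v. solution 20 mg/kg, oral gavage of mixed micelle suspension (10% hydroxypropyl-β-cyclodextrin, 10% lecithin) 40 mg/kg, or intratracheal insufflation of porous dry powder at nominal 20, 40, 60 mg/kg. For insufflation, the delivered dose was taken by weighing the device before and after. Blood was drawn 0–24 h (to 32 h at 60 mg/kg) and plasma assayed by validated HPLC-UV (standards 0.20–50 µg/ml).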

[5] = Elimination rate constant in guinea pig at 20 mg/kg, iv by HPLC method; type: ADME, organism-based, Cavia porcellus; parameters: dose 20 mg/kg, route intravenous; details: in vivo; how it was run: as §1
[6] = Half life in guinea pig at 20 mg/kg, iv by HPLC method; type: ADME, organism-based, Cavia porcellus; parameters: dose 20 mg/kg, route intravenous; details: in vivo; how it was run: as §1
[7] = Mean residence time in guinea pig at 20 mg/kg, iv by HPLC method; type: ADME, organism-based, Cavia porcellus; parameters: dose 20 mg/kg, route intravenous; details: in vivo; how it was run: as §1
[8] = Cmax in guinea pig at 20 mg/kg, iv by HPLC method; type: ADME, organism-based, Cavia porcellus; parameters: dose 20 mg/kg, route intravenous; details: in vivo; how it was run: as §1
[9] = Tmax in guinea pig at 20 mg/kg, iv by HPLC method; type: ADME, organism-based, Cavia porcellus; parameters: dose 20 mg/kg, route intravenous; details: in vivo; how it was run: as §1
Cavia porcellus [10] = experiment: AUC (0 to infinity) in guinea pig at 40 mg/kg, po by HPLC method; type: ADME, organism-based, Plasma; parameters: time infinity, dose 40 mg/kg, route oral; details: in vivo; how it was run: as §1
[11] = Elimination rate constant in guinea pig at 40 mg/kg, po by HPLC method; type: ADME, organism-based, Cavia porcellus; parameters: dose 40 mg/kg, route oral; details: in vivo; how it was run: as §1
[12] = Half life in guinea pig at 40 mg/kg, po by HPLC method; type: ADME, organism-based, Cavia porcellus; parameters: dose 40 mg/kg, route oral; details: in vivo; how it was run: as §1
[13] = Mean residence time in guinea pig at 40 mg/kg, po by HPLC method; type: ADME, organism-based, Cavia porcellus; parameters: dose 40 mg/kg, route oral; details: in vivo; how it was run: as §1
[14] = Cmax in guinea pig at 40 mg/kg, po by HPLC method; type: ADME, organism-based, Cavia porcellus; parameters: dose 40 mg/kg, route oral; details: in vivo; how it was run: as §1
[15] = Tmax in guinea pig at 40 mg/kg, po by HPLC method; type: ADME, organism-based, Cavia porcellus; parameters: dose 40 mg/kg, route oral; details: in vivo; how it was run: as §1
Cavia porcellus [16] = experiment: Bioavailability (0 to infinity) in guinea pig at 40 mg/kg, po by HPLC method; type: ADME, organism-based; details: in vivo; how it was run: as §1
[17] = AUC (0 to infinity) in guinea pig at 20 mg/kg, administered via intratracheal insufflation by HPLC method; type: ADME, organism-based, Cavia porcellus; parameters: time infinity, dose 20 mg/kg, route endotracheal; details: plasma, inhaled or intranasal; how it was run: as §1
[18] = Elimination rate constant in guinea pig at 20 mg/kg, administered via intratracheal insufflation by HPLC method; type: ADME, organism-based, Cavia porcellus; parameters: dose 20 mg/kg, route endotracheal; details: in vivo, inhaled or intranasal; how it was run: as §1
[19] = Half life in guinea pig at 20 mg/kg, administered via intratracheal insufflation by HPLC method; type: ADME, organism-based, Cavia porcellus; parameters: dose 20 mg/kg, route endotracheal; details: in vivo, inhaled or intranasal; how it was run: as §1
[20] = Mean residence time in guinea pig at 20 mg/kg, administered via intratracheal insufflation by HPLC method; type: ADME, organism-based, Cavia porcellus; parameters: dose 20 mg/kg, route endotracheal; details: in vivo, inhaled or intranasal; how it was run: as §1
[21] = Cmax in guinea pig at 20 mg/kg, administered via intratracheal insufflation by HPLC method; type: ADME, organism-based, Cavia porcellus; parameters: dose 20 mg/kg, route endotracheal; details: in vivo, inhaled or intranasal; how it was run: as §1
[22] = Tmax in guinea pig at 20 mg/kg, administered via intratracheal insufflation by HPLC method; type: ADME, organism-based, Cavia porcellus; parameters: dose 20 mg/kg, route endotracheal; details: in vivo, inhaled or intranasal; how it was run: as §1
[23] = Bioavailability (0 to infinity) in guinea pig at 20 mg/kg, administered via intratracheal insufflation by HPLC method; type: ADME, organism-based, Cavia porcellus; details: in vivo, inhaled or intranasal; how it was run: as §1
[24] = Bioavailability in guinea pig at 20 mg/kg, administered via intratracheal insufflation by HPLC method; type: ADME, organism-based, Cavia porcellus; details: in vivo, inhaled or intranasal; how it was run: as §1
[25] = AUC (0 to infinity) in guinea pig at 40 mg/kg, administered via intratracheal insufflation by HPLC method; type: ADME, organism-based, Cavia porcellus; parameters: time infinity, dose 40 mg/kg, route endotracheal; details: plasma, inhaled or intranasal; how it was run: as §1
[26] = Elimination rate constant in guinea pig at 40 mg/kg, administered via intratracheal insufflation by HPLC method; type: ADME, organism-based, Cavia porcellus; parameters: dose 40 mg/kg, route endotracheal; details: in vivo, inhaled or intranasal; how it was run: as §1
[27] = Half life in guinea pig at 40 mg/kg, administered via intratracheal insufflation by HPLC method; type: ADME, organism-based, Cavia porcellus; parameters: dose 40 mg/kg, route endotracheal; details: in vivo, inhaled or intranasal; how it was run: as §1
[28] = Mean residence time in guinea pig at 40 mg/kg, administered via intratracheal insufflation by HPLC method; type: ADME, organism-based, Cavia porcellus; parameters: dose 40 mg/kg, route endotracheal; details: in vivo, inhaled or intranasal; how it was run: as §1
[29] = Cmax in guinea pig at 40 mg/kg, administered via intratracheal insufflation by HPLC method; type: ADME, organism-based, Cavia porcellus; parameters: dose 40 mg/kg, route endotracheal; details: in vivo, inhaled or intranasal; how it was run: as §1
[30] = Tmax in guinea pig at 40 mg/kg, administered via intratracheal insufflation by HPLC method; type: ADME, organism-based, Cavia porcellus; parameters: dose 40 mg/kg, route endotracheal; details: in vivo, inhaled or intranasal; how it was run: as §1
[31] = Bioavailability (0 to infinity) in guinea pig at 40 mg/kg, administered via intratracheal insufflation by HPLC method; type: ADME, organism-based, Cavia porcellus; details: in vivo, inhaled or intranasal; how it was run: as §1
[32] = Bioavailability in guinea pig at 40 mg/kg, administered via intratracheal insufflation by HPLC method; type: ADME, organism-based, Cavia porcellus; details: in vivo, inhaled or intranasal; how it was run: as §1
[33] = AUC (0 to infinity) in guinea pig at 60 mg/kg, administered via intratracheal insufflation by HPLC method; type: ADME, organism-based, Cavia porcellus; parameters: time infinity, dose 60 mg/kg, route endotracheal; details: plasma, inhaled or intranasal; how it was run: as §1
[34] = Elimination rate constant in guinea pig at 60 mg/kg, administered via intratracheal insufflation by HPLC method; type: ADME, organism-based, Cavia porcellus; parameters: dose 60 mg/kg, route endotracheal; details: in vivo, inhaled or intranasal; how it was run: as §1
[35] = Half life in guinea pig at 60 mg/kg, administered via intratracheal insufflation by HPLC method; type: ADME, organism-based, Cavia porcellus; parameters: dose 60 mg/kg, route endotracheal; details: in vivo, inhaled or intranasal; how it was run: as §1
[36] = Mean residence time in guinea pig at 60 mg/kg, administered via intratracheal insufflation by HPLC method; type: ADME, organism-based, Cavia porcellus; parameters: dose 60 mg/kg, route endotracheal; details: in vivo, inhaled or intranasal; how it was run: as §1
[37] = Cmax in guinea pig at 60 mg/kg, administered via intratracheal insufflation by HPLC method; type: ADME, organism-based, Cavia porcellus; parameters: dose 60 mg/kg, route endotracheal; details: in vivo, inhaled or intranasal; how it was run: as §1
[38] = Tmax in guinea pig at 60 mg/kg, administered via intratracheal insufflation by HPLC method; type: ADME, organism-based, Cavia porcellus; parameters: dose 60 mg/kg, route endotracheal; details: in vivo, inhaled or intranasal; how it was run: as §1
[39] = Bioavailability (0 to infinity) in guinea pig at 60 mg/kg, administered via intratracheal insufflation by HPLC method; type: ADME, organism-based, Cavia porcellus; details: in vivo, inhaled or intranasal; how it was run: as §1
[40] = Bioavailability in guinea pig at 60 mg/kg, administered via intratracheal insufflation by HPLC method; type: ADME, organism-based, Cavia porcellus; details: in vivo, inhaled or intranasal; how it was run: as §1
[41] = Chemical stability of the compound at 4 degC; type: physicochemical
[42] = Chemical stability of the compound at 25 degC; type: physicochemical
[43] = Half life in po dosed monkey; type: ADME, organism-based, Macaca mulatta; details: rhesus monkey, in vivo
[44] = Half life in po dosed dog; type: ADME, organism-based, Canis lupus familiaris; details: in vivo
[45] = Tmax in po dosed monkey; type: ADME, organism-based, Macaca mulatta; details: rhesus monkey, in vivo
[46] = Tmax in po dosed rat; type: ADME, organism-based; details: in vivo
[47] = system: Mycobacterium tuberculosis; experiment: Antimicrobial activity against Mycobacterium tuberculosis; type: functional
[48] = Ratio of Cmax in guinea pig at 40 mg/kg, po to MIC for Mycobacterium tuberculosis; type: functional
[49] = Ratio of Cmax in guinea pig at 40 mg/kg, administered via intratracheal insufflation to MIC for Mycobacterium tuberculosis; type: functional; details: route endotracheal
[50] = Ratio of Cmax in mouse at 100 mg/kg, po to MIC for Mycobacterium tuberculosis; type: functional
[51] = Metabolic stability of the compound assessed as compound remaining in lung of guinea pig administered via intratracheal insufflation; type: ADME, tissue-based, Cavia porcellus; details: in vivo, inhaled_or_intranasal
How it was run: (§2)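 After the last blood sample (32 h), the guinea pigs were euthanized by exsanguination. BAL fluid was collected with 5 ml sterile saline and centrifuged. The supernatant was assayed for drug by the plasma HPLC method, adapted for BAL fluid. Routes were i.v. 20 mg/kg, oral 40 mg/kg, or insufflated powder 20, 40, 60 mg/kg; n = 6 or 7.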

[52] = Metabolic stability of the compound assessed as compound remaining in lung of guinea pig at 20 mg/kg, iv after 32 hrs; type: ADME, organism-based, Cavia porcellus; parameters: dose 20 mg/kg, route intravenous; details: in vivo; how it was run: as §2
[53] = Metabolic stability of the compound assessed as compound remaining in lung of guinea pig at 40 mg/kg, po after 32 hrs; type: ADME, organism-based, Cavia porcellus; parameters: dose 40 mg/kg, route oral; details: in vivo; how it was run: as §2

O=[N+]([O-])c1cn2c(n1)OC[C@@H](OCc1ccc(OC(F)(F)F)cc1)C2 [PRETOMANID]
Stability [1]: Stable
Stability [2]: Unstable
Stability [3]: Stable
AUC (Cavia porcellus [4]): 26540 ng·h/mL
k el [5]: 0.000103 s⁻¹
half-life [6]: 1.91 h
MRT [7]: 2.69 h
Cmax [8]: 9190 ng/mL
Tmax [9]: 6.6 min
AUC (Cavia porcellus [10]): 25770 ng·h/mL
k el [11]: 8.33e-05 s⁻¹
half-life [12]: 2.43 h
MRT [13]: 5.37 h
Cmax [14]: 4140 ng/mL
Tmax [15]: 4 h
F (Cavia porcellus [16]): 0.56%
AUC(0-inf) [17]: 14800 ng·h/mL
k el [18]: 6.67e-05 s⁻¹
half-life [19]: 2.83 h
MRT [20]: 5.17 h
Cmax [21]: 2010 ng/mL
Tmax [22]: 4.33 h
bioavailability [23]: 0.59%
bioavailability [24]: 2.11%
AUC(0-inf) [25]: 32300 ng·h/mL
k el [26]: 4.72e-05 s⁻¹
half-life [27]: 4.38 h
MRT [28]: 7.52 h
Cmax [29]: 3420 ng/mL
Tmax [30]: 3.25 h
bioavailability [31]: 0.63%
bioavailability [32]: 1.12%
AUC(0-inf) [33]: 51000 ng·h/mL
k el [34]: 3.61e-05 s⁻¹
half-life [35]: 5.91 h
MRT [36]: 8.26 h
Cmax [37]: 4580 ng/mL
Tmax [38]: 3.6 h
bioavailability [39]: 0.62%
bioavailability [40]: 0.74%
Stability [41]: Stable
Stability [42]: Stable
half-life [43]: 2 h
half-life [44]: 1 h
Tmax [45]: 3.33 h
Tmax [46]: 6 h
MIC [47]: 0.015 µg/mL (≈ 0.0418 µM)
Ratio [48]: 14
Ratio [49]: 17
Ratio [50]: 80
Activity [51]: Dose-dependent effect
Stability [52]: Unstable
Stability [53]: Unstable
